Counter-ions that a name gives are not always drawn. Non-standard residues stand in square brackets, D forms with d. Residues, ends and D or L forms follow the SMILES beside them. *: point of attachment. dPhe(4-NHCONH2) = NC(=O)Nc1ccc(C[C@@H](N)C(=O)O)cc1; Dihydroorotyl(S) = O=C1C[C@@H](C(=O)*)NC(=O)N1; dPhe(4-Cl) = N[C@H](Cc1ccc(Cl)cc1)C(=O)O; Phe(4-NH2) = Nc1ccc(C[C@H](N)C(=O)O)cc1; d2Nal = N[C@H](Cc1ccc2ccccc2c1)C(=O)O; Lys(iPr) = CC(C)NCCCC[C@H](N)C(=O)O; d3Pal = N[C@H](Cc1cccnc1)C(=O)O
Columns and labels:
healthy men = assay: Safety assessments; type: in vivo
In short: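 Six-sequence crossover of iv test compound, iv placebo and oral moxifloxacin, with 7–10 day washouts. Adverse events, 12-lead ECG and vital signs were monitored throughout. Clinical chemistry, haematology and urinalysis were run by a central laboratory. Adverse event was defined as any untoward medical occurrence in a participant.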

[1] = test system: human ether-a-go-go-related gene (hERG) channel; settings: preclinical investigations; ref Ferring Pharmaceuticals, unpublished data; cited from earlier work
[2] = Degarelix plasma concentration; type: in vivo, healthy men
In short: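 Single 60-min iv infusion of 2.8 mg in 5% glucose. Plasma sampled predose and at 30, 60, 90, 120, 150, 180 min, 6, 12 and 24 h after infusion start. Assay: validated solid-phase extraction with LC–MS/MS, quantification range 0.500–100 ng/mL (up to 500 ng/mL after dilution), precision and bias within 10%. Parameters from noncompartmental analysis; values below LLOQ or missing were excluded.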

[3] = cited from earlier work
[4] = test system: QT interval / cardiac repolarisation in healthy men; assay: Thorough QT/QTc study, 12-lead ECG, QTcF; type: in vivo; settings: for No. of subjects with ΔQTcF >30 ms / No. of subjects with ΔQTcF >60 ms / No. of subjects with ΔQTcF ≤30 ms / No. of subjects with QTcF >450 ms / No. of subjects with QTcF >480 ms / No. of subjects with QTcF >500 ms / No. of subjects with QTcF ≤450 ms: categorical analysis, degarelix n = 76, moxifloxacin n = 78; for No. of subjects with ΔQTcF >30 ms / No. of subjects with ΔQTcF >60 ms / No. of subjects with ΔQTcF ≤30 ms: change from baseline
human GnRH receptor = settings: cited from earlier work

Compound	Number of AEs reported (healthy men; after each treatment)	No. of subjects with ΔQTcF >30 ms [4]	No. of subjects with ΔQTcF >60 ms [4]	No. of subjects with ΔQTcF ≤30 ms [4]	No. of subjects with QTcF >450 ms [4]	No. of subjects with QTcF >480 ms [4]	No. of subjects with QTcF >500 ms [4]	No. of subjects with QTcF ≤450 ms [4]	other results
CC(=O)N[C@H](Cc1ccc2ccccc2c1)C(=O)N[C@H](Cc1ccc(Cl)cc1)C(=O)N[C@H](Cc1cccnc1)C(=O)N[C@@H](CO)C(=O)N[C@@H](Cc1ccc(NC(=O)[C@@H]2CC(=O)NC(=O)N2)cc1)C(=O)N[C@H](Cc1ccc(NC(N)=O)cc1)C(=O)N[C@@H](CC(C)C)C(=O)N[C@@H](CCCCNC(C)C)C(=O)N1CCC[C@H]1C(=O)N[C@H](C)C(N)=O [degarelix] (Ac-[d2Nal][dPhe(4-Cl)][d3Pal]S[Phe(4-NH2)](Dihydroorotyl(S))[dPhe(4-NHCONH2)]L[Lys(iPr)]P[dA]-NH2)	27	3 (4%) n (%)	0 n (%)	73 (96%) n (%)	0 n (%)	0 n (%)	0 n (%)	76 (100%) n (%)	Intensity of AEs (healthy men; after degarelix treatment): mild intensity; Mean changes in placebo-corrected HR, PR and QRS durations (healthy men; degarelix 2.8 mg iv): did not show any clinically relevant results; Effect on hERG channel [1]: no effect; Degarelix concentration at 24 h relative to Cmax ([2]; 24 h after start of degarelix 2.8 mg iv administration): < 10%; Cmax ([2]; male, human, plasma, iv, 2.8 mg): 222 ng/mL; Median maximal degarelix plasma concentration ([2]; single dose 2.8 mg infused iv over 60 min at constant rate): approximately 220 ng/mL; Median peak concentration ([3]; single subcutaneous administration of 240 mg, prostate cancer): 66 ng/mL; Half-life ([3]; subcutaneous administration, slow-release phase from in situ depot): several weeks; One-sided 95% upper confidence boundaries for ΔΔQTcF at any of the nine timepoints ([4]; degarelix 2.8 mg iv over 60 min, 24-h period after start of infusion): ≤ 10 ms; Mean maximum baseline-corrected difference versus placebo in QTcF ([4]; degarelix 2.8 mg iv over 60 min, time-matched): < 4 ms; Slope of concentration-response effect on QTcF compared with placebo ([4]; repeated measures ANCOVA, 677 observations from 79 subjects): slightly negative slope; Affinity and selectivity towards the human GnRH receptor (human GnRH receptor): high affinity and selectivity
COc1c(N2C[C@@H]3CCCN[C@@H]3C2)c(F)cc2c(=O)c(C(=O)O)cn(C3CC3)c12 [moxifloxacin, moxifloxacin hydrochloride]	29	15 (19%) n (%)	0 n (%)	63 (81%) n (%)	2 (3%) n (%)	0 n (%)	0 n (%)	76 (97%) n (%)	Subjects reporting AEs (healthy men; 80 subjects randomised, after each treatment): 22 (28%) n (%); QTc prolongation produced by positive control ([4]; moxifloxacin 400 mg oral): ≥ 5 ms; Lower bound of 98.3% CI for ΔΔQTcF (moxifloxacin vs placebo) ([4]; moxifloxacin 400 mg single oral dose, at 2.5, 3 and 6 h, assay sensitivity): exceeded 5 ms

Reference: paper PMC5569649 (Clinical Drug Investigation, 2017)
